HNF4A DNA FP: change in binding of human HNF4A to DNA, primary screen, biochemical, fluorescence polarization, FITC-DNA; Hepatocyte nuclear factor 4-alpha (Homo sapiens), P41235; 1 h; activity change, % at 10 µM; 360,000 compounds, 0.3% hits; AID 1224865, 2016; in the data active = activity change above about 30%, passing the limit was not always enough
Target sequence (P41235 whole entry, looked up): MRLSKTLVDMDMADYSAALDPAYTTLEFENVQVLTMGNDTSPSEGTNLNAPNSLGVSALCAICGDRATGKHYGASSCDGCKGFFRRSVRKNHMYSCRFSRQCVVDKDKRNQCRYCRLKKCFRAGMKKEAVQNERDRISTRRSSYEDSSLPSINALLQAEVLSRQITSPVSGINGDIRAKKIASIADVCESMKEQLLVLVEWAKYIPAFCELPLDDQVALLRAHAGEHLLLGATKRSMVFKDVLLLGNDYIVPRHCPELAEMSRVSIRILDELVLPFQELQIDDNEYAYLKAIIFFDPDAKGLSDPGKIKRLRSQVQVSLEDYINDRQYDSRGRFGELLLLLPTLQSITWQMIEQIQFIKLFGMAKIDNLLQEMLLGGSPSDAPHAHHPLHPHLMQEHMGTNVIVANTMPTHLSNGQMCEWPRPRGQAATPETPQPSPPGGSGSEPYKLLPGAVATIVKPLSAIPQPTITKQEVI
aDG glyco act: activators of alpha-DG glycosylation, primary screen, uHTS, Pro5-aDG cells, AlphaScreen | alpha-DG glycosylation AlphaScreen (IIH6); 0% Pro5, 100% B10-LARGE cell signal | activation, % at 10 µM | 360,000 compounds, 0.22% hits | AID 624168, 2012;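 active = activation of at least 8% versus controls, or a plate z-score of at least 8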;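 also: Pro5 are CHO cells carrying HIG-tagged alpha-DG that lacks glycosylation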
XiGFP reactiv: activators of inactive X chromosome reactivation, primary screen, imaging, XiGFP fibroblasts, GFP high-content imaging, set 2. XiGFP mouse fibroblasts, % GFP-positive cells imaging, 3 d; cells co-treated with 5-aza-dC sensitizer; scaled so ellipticine positive control = 100%. activation, % at 7.58 µM. 360,000 compounds, 0.055% hits. AID 743238, 2013;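 active = mean normalized replicate activation at least 10% and every replicate at or above 10%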;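 also: 0% = median of on-plate neutral control wells and 100% = ellipticine 6 µM median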
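Assay system: SV40-immortalized XiGFP fibroblast cells, line 68-5-11; buffer or medium: DMEM plus 5-aza-dC sensitizer; compound: one concentration, pinned; timing: compounds 3 days, fix/stain 15 min at room temperature; benchmarks: positive control ellipticine, 6 µM final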
Rpn11 block: Rpn11 (PSMD14) deubiquitinase inhibitors, primary screen, biochemical, fluorescence polarization, uHTS; 26S proteasome non-ATPase regulatory subunit 14 (Homo sapiens), O00487; human 26S proteasome, Ub4-pepOG fluorescence polarization; 20S core pre-blocked with epoxomicin; inhibition, % at 20 µM; 360,000 compounds, 0.59% hits;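 active = inhibition at 20 µM, scaled to each plate's controls, above about 33%, limit read from the data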
Target sequence (O00487 whole entry, looked up): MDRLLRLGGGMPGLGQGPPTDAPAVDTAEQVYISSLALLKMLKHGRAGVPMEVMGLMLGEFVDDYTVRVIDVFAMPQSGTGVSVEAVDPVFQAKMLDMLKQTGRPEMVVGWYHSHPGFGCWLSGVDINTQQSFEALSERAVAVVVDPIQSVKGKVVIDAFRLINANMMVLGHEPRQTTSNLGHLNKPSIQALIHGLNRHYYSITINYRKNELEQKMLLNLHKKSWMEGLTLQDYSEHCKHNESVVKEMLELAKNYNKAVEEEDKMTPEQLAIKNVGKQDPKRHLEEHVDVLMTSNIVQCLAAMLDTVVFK
TPT1 inhibitor: Candida albicans TPT1 enzyme inhibitors, primary screen, biochemical, fluorescence polarization; 300,000 compounds, 0.81% hits; AID 1962, 2009; recombinant caTPT1, FP RNA substrate dephosphorylation; inhibition, % at 5 µM; tRNA 2'-phosphotransferase TPT1 (Candida albicans SC5314);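 active = inhibition above the mean of all tested compounds plus 3 SD, set per screening campaign, cut at about 24% in these data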;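 also: plate controls were DMSO alone for no effect and ferristatin control at 100 nM for full effect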
CSN inh: inhibitors of CSN-mediated cullin deneddylation, primary screen, biochemical, fluorescence polarization, uHTS | Purified CSN, SCF-Nedd8-OG deneddylation | 360,000 compounds, 0.38% hits | AID 651999, 2013 | inhibition, % at 12.5 µM | COP9 signalosome complex subunit 5 (Homo sapiens), Q92905;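 active = pattern-corrected inhibition above about 35%, with an unprinted fluorescence ratio check between 0.5 and 1.5, limit read from the data, passing the limit was not always enough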;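 also: 0% = enzyme with substrate and 100% = substrate without enzyme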
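Test system: purified human Csn5 enzyme expressed in HEK293T cells. Amount: 0.24 nM enzyme. Reagent: SCFSkp2-Nedd8OG substrate at 10 nM final. Schedule: 90 min incubation of compound, enzyme and substrate at room temperature. Detection: fluorescence polarization. Read-out: % inhibition of substrate cleavage by Csn5.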
Numbers without * were called inactive; i = inactive; nt = not tested or not shown; + = active, no number. Rows were chosen to be rich in hits. Some 1.3% of all compounds tested hit in one or more screens of this group.

SMILES | HNF4A DNA FP | aDG glyco act | XiGFP reactiv | Rpn11 block | TPT1 inhibitor | CSN inh
CCOC(=O)c1nn(-c2ccc3ccccc3c2)cc1O | -1.9 | 0.1 | 16.9* | -4.2 | 2.9 | -3.4
COC(=O)[C@@]1(Cc2ccc(F)cc2)[C@H]2c3cc(C(=O)N4CCCC4)n(Cc4cc(C)n(C)n4)c3C[C@H]2CN1C(=O)c1ccccc1 | -4.8 | -0.2 | 0.0 | nt | nt | -4.2
COCC(=O)N1[C@H](CO)[C@H](c2ccc(-c3cccc(F)c3)cc2)C12CN(C(=O)C1CC1)C2 | nt | nt | 0.3 | nt | nt | nt
COc1ccc2c3c(n(C)c2c1)[C@H](CO)N(Cc1nccs1)CC31CN(C(=O)CN(C)C)C1 | nt | nt | 0.3 | nt | nt | nt
Cc1noc(/C=C/c2ccco2)c1S(=O)(=O)N1CCC(C(=O)N2c3ccccc3CC2C)CC1 (stereo unspecified) | 44.4* | -0.1 | nt | 36.5 | 7.3 | 18.4
O=C(N/N=C/c1ccc2c(c1)OCO2)c1ccc(COCC(F)(F)C(F)F)cc1 | -0.5 | -0.1 | nt | 41.8* | -0.1 | -1.9
CCC(=O)N[C@H]1CC[C@@H](CCn2cc(-c3cccc(OC)c3)nn2)O[C@H]1CO | nt | nt | -0.8 | nt | nt | nt
CCCCN(CCCC)c1nc2ccccc2nc1C(C#N)C(=O)NCCCOC (stereo unspecified) | -0.8 | -0.4 | nt | nt | 7.7 | 98.8*
O=C(O)c1ccc2c(c1)C(=O)N(c1cccc(C(=O)/C=C/c3ccccc3)c1)C2=O | -3.6 | -0.2 | 0.1 | 8.0 | -1.2 | 44.7*
CC(C)N1CC=C2C(C#N)=C(N)C(C#N)(C#N)C(c3ccccc3)C2C1 (stereo unspecified) | -37.6 | 0.0 | nt | -95.0 | -26.4 | -20.6
CCNC(=O)[C@H]1[C@H](CO)[C@H]2Cn3c(ccc(-c4ccccc4)c3=O)[C@@H]1N2C(=O)CC1CC1 | nt | nt | 0.8 | nt | nt | nt
COC(=O)[C@@]1(Cc2ccc(F)cc2)[C@H]2c3cc(C(=O)N(C)C)n(Cc4cc(C)n(C)n4)c3C[C@H]2CN1C(=O)c1ccccc1 | -0.7 | -0.1 | 0.0 | nt | nt | 102.1*
O=C(CCN1CCCCC1)NCC[C@@H]1CC[C@@H](NS(=O)(=O)c2cccc(F)c2)[C@@H](CO)O1 | nt | nt | -0.6 | nt | nt | nt
Cc1ccc(NC(=O)C2CC(=O)N(c3ccc4c5c(cccc35)CC4)C2)cc1 (stereo unspecified) | 1.9 | 0.3 | nt | -0.2 | -3.0 | 35.2*
COc1cc(/C=N/NS(=O)(=O)c2ccc(C)c([N+](=O)[O-])c2)cc([N+](=O)[O-])c1O | -4.3 | -0.1 | 0.0 | 9.4 | -6.3 | -0.8
CN1c2ccccc2C(=O)/C(=C\Nc2ncccn2)S1(=O)=O | 0.5 | 0.1 | 0.0 | 8.2 | -4.0 | -0.3
Cc1c2cnn(CC(=O)NC3CCCC3)c(=O)c2c(C)n1Cc1ccccc1 | -2.0 | 0.2 | 0.1 | -2.2 | -1.9 | -5.1
CN(C)C(=O)C[C@@H]1CC[C@@H](NS(=O)(=O)c2ccccc2)[C@@H](CO)O1 | nt | nt | 1.3 | nt | nt | nt
CC(C)n1cc(CN2CCC(C(=O)Nc3cccc(-c4cccc(Cl)c4)c3)CC2)cn1 | 6.7 | 8.6* | 0.1 | 0.3 | 0.8 | -0.2
CCN(CC)CCN(C(=O)c1ccc(Br)s1)c1nc2cc3c(cc2s1)OCCO3 | 5.2 | 0.0 | 0.2 | -9.9 | -6.1 | -0.6
O=c1[nH]c(=O)n(C2C[C@H](O)[C@@H](CO)O2)cc1C(F)(F)F (stereo partly specified) | 1.3 | -0.3 | 0.1 | -3.6 | -1.0 | -1.9
CC(Nc1ccc(F)cc1F)C(=O)NC(=O)NC1CCCCC1 (stereo unspecified) | 144.4* | 0.2 | 0.0 | 0.5 | 0.0 | 0.2
Cc1ccc(-n2nc(-c3ccco3)cc2C(=O)O)cc1 | -44.7 | 0.0 | 0.1 | 24.7 | 2.4 | 37.7*
Cc1ccc(CN2C(=O)C(CC(C)C)Nc3ncnc(N4CCCCC4)c32)cc1 (stereo unspecified) | 8.1 | 0.1 | 0.0 | -1.0 | nt | 77.8*
O=C(Nc1cccc(F)c1)N1C[C@H]2[C@@H](c3ccccc31)[C@@H](CO)N2C(=O)Cc1ccccn1 | nt | nt | -0.1 | nt | nt | nt
SMILES | HNF4A DNA FP | aDG glyco act | XiGFP reactiv | Rpn11 block | TPT1 inhibitor | CSN inh
COc1ccc(/C=N/Nc2ncc(Br)cn2)c(OC)c1 | 7.5 | -0.2 | 0.0 | nt | 2.8 | 62.2*
O=Cc1ccc(N2N=C(c3ccccc3)CC2c2ccccc2)cc1 (stereo unspecified) | -2.8 | 0.4 | 0.1 | -4.1 | 6.9 | 2.7
c1ccc2sc(NC3=NCN(C4CCCCCC4)CN3)nc2c1 | 1.4 | 4.4* | nt | 2.6 | -6.1 | 3.1
Nc1c(C(=O)OCC2CCCO2)c2nc3ccccc3nc2n1-c1ccc2c(c1)OCCO2 (stereo unspecified) | nt | nt | nt | nt | 18.3 | nt
COc1ccccc1Cc1c(-c2ccccc2)nc2ccc(Br)cn12 | 17.3 | 0.3 | 0.0 | nt | nt | 3.7
CCn1nc(C)c(CN2CCC(C(=O)Nc3cccc(-c4cccc(F)c4)c3)CC2)c1C | 0.6 | 8.0* | 0.0 | 2.5 | 2.5 | -0.1
CC(C)n1cc(/C=N/Nc2ccc(Cl)c(C(=O)O)c2)c2ccccc21 | -40.1 | 0.0 | nt | 1.3 | 0.3 | 39.6*
CC1CCCN(C(=O)CN2CCC(c3nc4ccc(Cl)cc4[nH]3)CC2)C1 (stereo unspecified) | 4.0 | 0.1 | 0.1 | -2.2 | 3.4 | 10.2
CCN1C(=O)/C(=C/c2cn(-c3ccccc3)nc2-c2cccnc2)SC1=S | 40.4* | -0.3 | 0.1 | nt | nt | 23.4
COc1cc(NS(=O)(=O)c2ccc(Br)cc2)c(OC)cc1NC(=O)c1ccco1 | 68.0* | -0.2 | nt | nt | 4.7 | 6.8
CCCCCCCC(=O)N/N=C(\C)c1cccnc1 | -3.1 | 1.7 | nt | -2.7 | -5.5 | 58.4*
C[C@@H]1CCCCO[C@H](CN(C)S(=O)(=O)c2cccs2)[C@@H](C)CN([C@@H](C)CO)C(=O)c2cc(NC(=O)CCCN(C)C)ccc2O1 | nt | nt | -0.9 | nt | nt | nt
C[C@H](CO)N1C[C@H](C)[C@H](CN(C)Cc2ccc(C(=O)O)cc2)Oc2c(NC(=O)Nc3ccccc3)cccc2C1=O | nt | nt | -0.7 | nt | nt | nt
C/C(=N\NC(=O)C(=O)Nc1ccc(C)cc1)c1ccncc1 | -5.0 | 0.4 | 0.0 | -3.9 | -0.9 | 0.5
O=C(O)CSc1ncccn1 | -3.7 | 0.1 | 53.5* | -4.9 | -1.1 | -2.8
Cc1cc2nc(-c3cccc(Br)c3)c(CC(C)(C)C)n2c(C)c1Br | 1.4 | -0.3 | 0.0 | 2.4 | nt | 131.8*
CN(CC(=O)Nc1ccc(F)cc1)C(=O)c1cc(-c2ccco2)nc2ccccc12 | -19.3 | 0.1 | 0.0 | 8.0 | 2.2 | 53.0*
COc1ccc(/C=N\NC(=O)c2ccc([N+](=O)[O-])c(C)c2)cc1COc1ccccc1C(N)=O | 11.3 | 0.0 | 0.4 | 20.7 | -5.0 | 35.0*

Compound activity as filed in PubChem.
